In ChEMBL document CHEMBL1124345, “Linear and proximal benzo-separated alkylated xanthines as adenosine-receptor antagonists” (J Med Chem, 1989):
pKi: −log10 of the molar value.

Key:
[1] = (§1) Selectivity for A2 and A1 receptors was evaluated
Procedure, shortened: (§2)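 Rat brain membranes (A1) bound with 1 nM [3H]-N6-cyclohexyladenosine (25 Ci/mmol). Rat striatal membranes (A2) bound with 4 nM [3H]NECA (30 Ci/mmol) in the presence of 50 nM N6-cyclopentyladenosine. Both incubations ran 1 h at 25 °C. Selectivity compares the affinities from the two binding assays.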

Adenosine A2 receptor = Adenosine A2 receptor (Rattus norvegicus, UniProt P29276+P30543); assay: Binding affinity against Adenosine A2 receptor in rat striatal membrane, using [3H]-NECA as the radioligand.
Adenosine receptor A1 = molecular target: T1, Adenosine receptor A1 (Rattus norvegicus, UniProt P25099); assay: Binding affinity against Adenosine A1 receptor in rat brain membrane, using [3H]N6-cyclohexyladenosine as the radioligand; format: tissue-based
T1 sequence (P25099 whole entry): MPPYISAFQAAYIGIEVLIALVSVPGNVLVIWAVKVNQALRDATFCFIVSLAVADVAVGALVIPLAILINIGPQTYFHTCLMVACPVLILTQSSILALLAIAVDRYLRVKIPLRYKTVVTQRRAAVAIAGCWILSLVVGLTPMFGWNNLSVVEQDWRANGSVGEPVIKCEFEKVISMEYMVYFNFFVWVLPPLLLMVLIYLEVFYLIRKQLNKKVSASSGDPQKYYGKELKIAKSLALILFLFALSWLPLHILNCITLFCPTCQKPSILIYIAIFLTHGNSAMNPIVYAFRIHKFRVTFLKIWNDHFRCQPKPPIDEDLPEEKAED

[2] = molecular target: Adenosine receptors; A1 & A2 (Rattus norvegicus) (UniProt P29276+P25099+P30543); assay: as §1; format: protein assay; procedure, shortened: as §2

Row | Ratio [1] | Ki (Adenosine A2 receptor) [µM] | pKi (Adenosine receptor A1) | Ratio [2] | Structure (SMILES)
1 | 23 | 10.4 | 6.35 | – | Cn1c(=O)c2c3nc(-c4ccccc4)[nH]c3ccc2n(C)c1=O
2 | – | 58 | < 4.00 | – | CCn1c(=O)c2c3nc(-c4ccccc4)[nH]c3ccc2n(CC)c1=O
3 | – | – | < 3.00 | – | Cn1c(=O)c2ncn(C)c2n(C)c1=O [ISOCAFFIENE]
4 | – | 0.67 | 6.75 | 3.7 | CCCCn1c(=O)c2cc3nc[nH]c3cc2n(CCCC)c1=O
5 | – | 0.79 | 6.53 | 2.7 | CCCn1c(=O)c2c3nc[nH]c3ccc2n(CCC)c1=O
6 | 5.6 | 13.8 | – | – | CC(C)Cn1c(=O)n(C)c(=O)c2nc[nH]c21 [ISOBUTYLMETHYLXANTHINE]
7 | – | > 100 | < 4.00 | – | CCn1c(=O)c2cc3nc(-c4ccccc4)[nH]c3cc2n(CC)c1=O
8 | – | 23 | 4.94 | 1.99 | Cn1c(=O)c2cc3c(cc2n(C)c1=O)ncn3C
9 | – | 17.9 | 4.87 | 1.34 | Cn1c(=O)c2c3nc[nH]c3ccc2n(C)c1=O
10 | – | 2.4 | 6.21 | 3.9 | CC(C)Cn1c(=O)n(C)c(=O)c2cc3[nH]cnc3cc21
11 | – | 12.7 | 4.99 | 1.23 | Cn1c(=O)c2c3c(ccc2n(C)c1=O)ncn3C
12 | – | 1.32 | 6.91 | 10.7 | CCCn1c(=O)c2cc3nc[nH]c3cc2n(CCC)c1=O
13 | – | > 100 | < 4.00 | – | Cn1c(=O)c2cc3nc(-c4ccccc4)[nH]c3cc2n(C)c1=O
14 | – | 1.96 | 6.76 | 11.2 | CCCCn1c(=O)c2c3nc[nH]c3ccc2n(CCCC)c1=O
15 | – | 58 | 4.82 | 3.8 | Cn1c(=O)c2cc3ncn(C)c3cc2n(C)c1=O
16 | – | 85 | – | 3.6 | Cn1c(=O)c2cc3nc[nH]c3cc2n(C)c1=O
17 | – | – | 4.62 | – | Cn1c(=O)c2cc3[nH]cnc3cc2n(C)c1=O
18 | – | 1.97 | 6.07 | 2.3 | CC(C)Cn1c(=O)n(C)c(=O)c2c3nc[nH]c3ccc21
